From ChEMBL document CHEMBL4043246, “Discovery of novel [1,2,4]triazolo[4,3-a]quinoxaline aminophenyl derivatives as BET inhibitors for cancer treatment” (Bioorg Med Chem Lett, 2017)

Legend:
[1] = biological target: Chromatin remodeling regulator CECR2 (Homo sapiens) (UniProt Q9BXF3); assay: Inhibition of human partial length CECR2 (P423 to D543 residues) expressed in bacterial expression system assessed as residual activity at 500 nM relative to control by BROMOscan assay
[2] = biological target: Bromodomain-containing protein 9 (Homo sapiens) (UniProt Q9H8M2); assay: Inhibition of human partial length BRD9 (R130 to V259 residues) expressed in bacterial expression system assessed as residual activity at 500 nM relative to control by BROMOscan assay
[3] = biological target: Histone acetyltransferase KAT2B (Homo sapiens) (UniProt Q92831); assay: Inhibition of human partial length PCAF (G715 to D831 residues) expressed in bacterial expression system assessed as residual activity at 500 nM relative to control by BROMOscan assay
Histone acetyltransferase KAT2B (Homo sapiens), sequence (Q92831 whole entry, looked up, the tested form may be a part): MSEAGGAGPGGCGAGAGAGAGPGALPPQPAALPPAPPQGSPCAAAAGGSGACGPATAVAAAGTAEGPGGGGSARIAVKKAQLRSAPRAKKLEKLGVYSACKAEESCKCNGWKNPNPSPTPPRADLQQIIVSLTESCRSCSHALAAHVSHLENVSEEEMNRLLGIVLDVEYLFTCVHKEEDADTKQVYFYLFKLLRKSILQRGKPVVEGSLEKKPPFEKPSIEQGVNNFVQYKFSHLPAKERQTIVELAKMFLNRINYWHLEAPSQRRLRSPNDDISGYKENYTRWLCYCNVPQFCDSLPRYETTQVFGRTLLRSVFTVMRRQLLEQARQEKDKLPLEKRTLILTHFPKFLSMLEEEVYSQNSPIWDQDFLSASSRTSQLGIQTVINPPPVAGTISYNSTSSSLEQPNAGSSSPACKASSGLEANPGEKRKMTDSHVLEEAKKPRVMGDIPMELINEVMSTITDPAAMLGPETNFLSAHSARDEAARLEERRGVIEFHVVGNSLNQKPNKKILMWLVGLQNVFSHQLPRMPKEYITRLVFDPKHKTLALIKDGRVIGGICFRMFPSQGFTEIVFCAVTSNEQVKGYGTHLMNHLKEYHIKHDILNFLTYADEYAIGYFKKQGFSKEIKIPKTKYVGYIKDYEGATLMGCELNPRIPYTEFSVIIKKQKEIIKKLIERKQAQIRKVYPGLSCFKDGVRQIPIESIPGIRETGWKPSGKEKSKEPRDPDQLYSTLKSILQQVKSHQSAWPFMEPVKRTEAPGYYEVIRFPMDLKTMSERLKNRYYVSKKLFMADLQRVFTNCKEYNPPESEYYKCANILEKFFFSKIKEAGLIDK

[4] = biological target: CREB-binding protein (Homo sapiens) (UniProt Q92793); assay: Inhibition of human partial length CREBBP (R1081 to G1197 residues) expressed in bacterial expression system assessed as residual activity at 500 nM relative to control by BROMOscan assay
[5] = Cell cycle arrest in human TY82 cells assessed as accumulation at sub-G1 phase at 1 uM after 24 hrs by DAPI staining based assay (reference value: 6%); assay type: functional
[6] = biological target: Bromodomain adjacent to zinc finger domain protein 2A (Homo sapiens) (UniProt Q9UIF9); assay: Inhibition of human partial length BAZ2A (M1792 to L1905 residues) expressed in bacterial expression system assessed as residual activity at 500 nM relative to control by BROMOscan assay
[7] = biological target: Bromodomain-containing protein 2 (Homo sapiens) (UniProt P25440); assay: Inhibition of human partial length BRD2 BD2 (E348 to D455 residues) expressed in bacterial expression system assessed as residual activity at 500 nM relative to control by BROMOscan assay
Bromodomain-containing protein 2 (Homo sapiens), sequence (P25440 whole entry, looked up, the tested form may be a part): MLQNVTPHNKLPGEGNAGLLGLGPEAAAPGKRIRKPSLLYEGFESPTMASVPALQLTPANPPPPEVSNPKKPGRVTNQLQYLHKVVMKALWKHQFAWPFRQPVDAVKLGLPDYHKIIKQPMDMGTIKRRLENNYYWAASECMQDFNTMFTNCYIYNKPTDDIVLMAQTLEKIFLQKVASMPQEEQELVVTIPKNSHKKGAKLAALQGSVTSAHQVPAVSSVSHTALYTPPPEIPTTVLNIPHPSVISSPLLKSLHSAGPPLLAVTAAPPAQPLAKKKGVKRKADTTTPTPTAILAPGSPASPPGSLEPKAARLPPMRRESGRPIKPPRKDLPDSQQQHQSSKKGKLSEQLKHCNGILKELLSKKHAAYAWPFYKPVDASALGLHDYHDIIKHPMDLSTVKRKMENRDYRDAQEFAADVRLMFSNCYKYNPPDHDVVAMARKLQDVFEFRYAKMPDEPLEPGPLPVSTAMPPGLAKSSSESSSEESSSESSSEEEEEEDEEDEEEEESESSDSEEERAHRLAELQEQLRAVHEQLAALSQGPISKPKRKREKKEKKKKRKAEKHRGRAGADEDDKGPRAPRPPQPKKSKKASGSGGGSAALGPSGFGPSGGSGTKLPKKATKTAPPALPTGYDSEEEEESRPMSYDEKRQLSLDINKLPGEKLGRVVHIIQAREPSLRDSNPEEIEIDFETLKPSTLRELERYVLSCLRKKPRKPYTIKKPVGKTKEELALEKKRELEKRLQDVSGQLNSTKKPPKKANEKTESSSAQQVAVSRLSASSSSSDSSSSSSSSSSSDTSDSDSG

[8] = biological target: Protein polybromo-1 (Homo sapiens) (UniProt Q86U86); assay: Inhibition of human partial length PBRM1 BD5 (S645 to D766 residues) expressed in bacterial expression system assessed as residual activity at 500 nM relative to control by BROMOscan assay
Protein polybromo-1 (Homo sapiens), sequence (Q86U86 whole entry, the tested form may be a part): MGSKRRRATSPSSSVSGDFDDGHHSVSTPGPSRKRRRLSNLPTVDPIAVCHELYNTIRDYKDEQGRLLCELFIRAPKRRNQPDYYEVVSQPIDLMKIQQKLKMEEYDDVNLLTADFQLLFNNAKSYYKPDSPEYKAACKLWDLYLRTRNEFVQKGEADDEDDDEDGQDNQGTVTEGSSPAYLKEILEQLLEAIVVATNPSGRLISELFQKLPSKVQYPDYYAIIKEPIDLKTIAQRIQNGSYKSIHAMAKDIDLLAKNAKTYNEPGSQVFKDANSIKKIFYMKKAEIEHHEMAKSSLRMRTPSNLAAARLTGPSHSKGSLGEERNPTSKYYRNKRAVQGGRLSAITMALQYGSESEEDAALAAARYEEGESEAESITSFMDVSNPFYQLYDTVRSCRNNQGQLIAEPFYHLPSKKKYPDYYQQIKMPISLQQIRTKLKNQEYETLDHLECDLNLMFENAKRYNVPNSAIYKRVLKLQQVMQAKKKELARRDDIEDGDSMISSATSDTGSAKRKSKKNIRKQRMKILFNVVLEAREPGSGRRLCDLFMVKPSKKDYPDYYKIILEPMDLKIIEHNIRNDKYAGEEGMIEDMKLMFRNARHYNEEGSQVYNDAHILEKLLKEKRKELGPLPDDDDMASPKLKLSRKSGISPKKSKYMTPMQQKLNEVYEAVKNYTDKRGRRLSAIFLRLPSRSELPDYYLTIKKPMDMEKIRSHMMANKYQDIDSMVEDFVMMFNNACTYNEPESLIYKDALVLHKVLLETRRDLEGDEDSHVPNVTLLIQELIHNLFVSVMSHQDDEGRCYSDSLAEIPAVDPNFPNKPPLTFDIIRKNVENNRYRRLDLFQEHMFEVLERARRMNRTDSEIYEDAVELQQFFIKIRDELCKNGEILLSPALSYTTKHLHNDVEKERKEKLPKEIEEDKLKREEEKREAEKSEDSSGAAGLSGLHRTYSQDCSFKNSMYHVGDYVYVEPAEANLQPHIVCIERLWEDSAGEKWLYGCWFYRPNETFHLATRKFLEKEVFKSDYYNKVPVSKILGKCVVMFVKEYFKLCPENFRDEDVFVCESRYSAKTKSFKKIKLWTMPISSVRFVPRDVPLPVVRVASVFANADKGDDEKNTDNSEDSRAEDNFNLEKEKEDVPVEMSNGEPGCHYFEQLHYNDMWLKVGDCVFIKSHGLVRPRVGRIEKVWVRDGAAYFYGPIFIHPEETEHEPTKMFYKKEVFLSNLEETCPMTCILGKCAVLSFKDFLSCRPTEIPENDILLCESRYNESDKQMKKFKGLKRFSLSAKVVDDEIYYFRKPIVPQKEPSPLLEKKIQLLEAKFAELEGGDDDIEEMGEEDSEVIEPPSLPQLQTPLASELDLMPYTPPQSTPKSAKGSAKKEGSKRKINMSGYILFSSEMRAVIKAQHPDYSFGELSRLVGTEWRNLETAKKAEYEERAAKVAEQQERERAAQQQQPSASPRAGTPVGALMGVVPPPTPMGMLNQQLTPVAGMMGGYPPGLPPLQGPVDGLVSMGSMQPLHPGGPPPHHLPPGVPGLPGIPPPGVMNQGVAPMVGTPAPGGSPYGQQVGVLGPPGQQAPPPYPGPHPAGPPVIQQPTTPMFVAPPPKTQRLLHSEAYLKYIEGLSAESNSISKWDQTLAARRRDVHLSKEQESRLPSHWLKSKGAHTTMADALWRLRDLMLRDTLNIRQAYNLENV

[9] = biological target: Bromodomain-containing protein 3 (Homo sapiens) (UniProt Q15059); assay: Inhibition of human partial length BRD3 BD1 (P24 to E144 residues) expressed in bacterial expression system assessed as residual activity at 500 nM relative to control by BROMOscan assay
Bromodomain-containing protein 3 (Homo sapiens), sequence (Q15059 2-726 limits assumed): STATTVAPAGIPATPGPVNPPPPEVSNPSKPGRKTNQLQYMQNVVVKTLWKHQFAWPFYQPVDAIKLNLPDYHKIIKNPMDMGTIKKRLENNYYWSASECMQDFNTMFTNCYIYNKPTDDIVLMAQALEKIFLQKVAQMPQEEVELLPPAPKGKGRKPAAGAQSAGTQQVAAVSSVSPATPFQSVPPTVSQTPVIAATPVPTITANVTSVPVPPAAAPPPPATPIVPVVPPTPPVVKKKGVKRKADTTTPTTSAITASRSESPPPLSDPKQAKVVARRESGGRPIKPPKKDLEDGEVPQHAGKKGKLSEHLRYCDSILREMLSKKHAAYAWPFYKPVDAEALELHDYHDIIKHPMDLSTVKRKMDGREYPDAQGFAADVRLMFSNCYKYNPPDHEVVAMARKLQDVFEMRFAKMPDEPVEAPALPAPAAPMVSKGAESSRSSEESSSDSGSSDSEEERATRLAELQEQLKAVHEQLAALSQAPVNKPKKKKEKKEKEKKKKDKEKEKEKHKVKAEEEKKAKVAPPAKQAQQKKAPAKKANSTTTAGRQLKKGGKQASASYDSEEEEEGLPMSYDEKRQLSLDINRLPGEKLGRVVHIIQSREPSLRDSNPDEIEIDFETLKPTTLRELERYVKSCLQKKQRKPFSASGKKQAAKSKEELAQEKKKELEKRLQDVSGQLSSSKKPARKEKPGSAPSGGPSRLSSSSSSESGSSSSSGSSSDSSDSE

[10] = biological target: ATPase family AAA domain-containing protein 2 (Homo sapiens) (UniProt Q6PL18); assay: Inhibition of human partial length ATAD2A (Q981 to R1108 residues) expressed in bacterial expression system assessed as residual activity at 500 nM relative to control by BROMOscan assay
[11] = biological target: SWI/SNF-related matrix-associated actin-dependent regulator of chromatin subfamily A member 4 (Homo sapiens) (UniProt P51532); assay: Inhibition of human partial length SMARCA4 (A1448 to S1575 residues) expressed in bacterial expression system assessed as residual activity at 500 nM relative to control by BROMOscan assay
[12] = Stability in rat liver microsomes assessed as parent compound remaining after 30 mins; assay type: ADME, microsome; settings: read-out: Stability
Outline: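 Incubated in vitro with mouse, rat or human liver microsomes for 30 minutes. Result expressed as percent of parent compound remaining.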

[13] = biological target: Transcription initiation factor TFIID subunit 1-like (Homo sapiens) (UniProt Q8IZX4); assay: Inhibition of human partial length TAF1L BD2 (Q1523 to D1654 residues) expressed in bacterial expression system assessed as residual activity at 500 nM relative to control by BROMOscan assay
[14] = biological target: T1, Bromodomain-containing protein 4 (Homo sapiens, UniProt O60885); assay: Inhibition of BRD4 in human TY82 cells assessed as decrease in c-MYC expression level after 24 hrs by Western blot analysis; assay type: cell-based
Outline: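 Ty-82 cells at 70% confluency were treated with varying compound concentrations for 24 h. Samples were run on 12% SDS-PAGE and transferred to nitrocellulose. Membranes were blocked in PBS/1% BSA/0.1% Tween 20 for 1 h, probed with c-MYC antibodies, and detected by chemiluminescence.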

[15] = biological target: Histone acetyltransferase p300 (Homo sapiens) (UniProt Q09472); assay: Inhibition of human partial length EP300 (A1040 to G1161 residues) expressed in bacterial expression system assessed as residual activity at 500 nM relative to control by BROMOscan assay
[16] = biological target: Protein polybromo-1 (Homo sapiens) (UniProt Q86U86); assay: Inhibition of human partial length PBRM1 BD2 (S178 to E291 residues) expressed in bacterial expression system assessed as residual activity at 500 nM relative to control by BROMOscan assay
[17] = Cell cycle arrest in human TY82 cells assessed as accumulation at G2/M phase at 10 uM after 24 hrs by DAPI staining based assay (reference value: 9%); assay type: functional
[18] = biological target: Bromodomain-containing protein 2 (Homo sapiens) (UniProt P25440); assay: Inhibition of human partial length BRD2 BD1 (K71 to N194 residues) expressed in bacterial expression system assessed as residual activity at 500 nM relative to control by BROMOscan assay
[19] = biological target: Transcription initiation factor TFIID subunit 1 (Homo sapiens) (UniProt P21675); assay: Inhibition of human partial length TAF1 BD2 (D1521 to D1656 residues) expressed in bacterial expression system assessed as residual activity at 500 nM relative to control by BROMOscan assay
[20] = biological target: T1, Bromodomain-containing protein 4; assay: Inhibition of human partial length BRD4 BD1 (N44 to E168 residues) expressed in bacterial expression system assessed as residual activity at 500 nM relative to control by BROMOscan assay
[21] = biological target: Peregrin (Homo sapiens) (UniProt P55201); assay: Inhibition of human partial length BRPF1 (E627 to G740 residues) expressed in bacterial expression system assessed as residual activity at 500 nM relative to control by BROMOscan assay
[22] = biological target: Bromodomain-containing protein 3 (Homo sapiens) (UniProt Q15059); assay: Inhibition of human partial length BRD3 BD2 (G306 to P416 residues) expressed in bacterial expression system assessed as residual activity at 500 nM relative to control by BROMOscan assay
[23] = biological target: Bromodomain testis-specific protein (Homo sapiens) (UniProt Q58F21); assay: Inhibition of human partial length BRDT BD2 (K250 to E382 residues) expressed in bacterial expression system assessed as residual activity at 500 nM relative to control by BROMOscan assay
[24] = Cell cycle arrest in human TY82 cells assessed as accumulation at sub-G1 phase at 10 uM after 24 hrs by DAPI staining based assay (reference value: 6%); assay type: functional
[25] = tested on: Rattus norvegicus; assay: Half life in rat at 20 mg/kg, po; assay type: ADME, organism-based; settings: in vivo
Outline: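 Rat pharmacokinetics with single intravenous (2 mg/kg) or oral (5 or 20 mg/kg) dosing. Terminal half-life is reported in hours.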

[26] = biological target: Bromodomain-containing protein 7 (Homo sapiens) (UniProt Q9NPI1); assay: Inhibition of human partial length BRD7 (L125 to R254 residues) expressed in mammalian expression system assessed as residual activity at 500 nM relative to control by BROMOscan assay
Bromodomain-containing protein 7 (Homo sapiens), sequence (Q9NPI1 whole entry, the tested form may be a part): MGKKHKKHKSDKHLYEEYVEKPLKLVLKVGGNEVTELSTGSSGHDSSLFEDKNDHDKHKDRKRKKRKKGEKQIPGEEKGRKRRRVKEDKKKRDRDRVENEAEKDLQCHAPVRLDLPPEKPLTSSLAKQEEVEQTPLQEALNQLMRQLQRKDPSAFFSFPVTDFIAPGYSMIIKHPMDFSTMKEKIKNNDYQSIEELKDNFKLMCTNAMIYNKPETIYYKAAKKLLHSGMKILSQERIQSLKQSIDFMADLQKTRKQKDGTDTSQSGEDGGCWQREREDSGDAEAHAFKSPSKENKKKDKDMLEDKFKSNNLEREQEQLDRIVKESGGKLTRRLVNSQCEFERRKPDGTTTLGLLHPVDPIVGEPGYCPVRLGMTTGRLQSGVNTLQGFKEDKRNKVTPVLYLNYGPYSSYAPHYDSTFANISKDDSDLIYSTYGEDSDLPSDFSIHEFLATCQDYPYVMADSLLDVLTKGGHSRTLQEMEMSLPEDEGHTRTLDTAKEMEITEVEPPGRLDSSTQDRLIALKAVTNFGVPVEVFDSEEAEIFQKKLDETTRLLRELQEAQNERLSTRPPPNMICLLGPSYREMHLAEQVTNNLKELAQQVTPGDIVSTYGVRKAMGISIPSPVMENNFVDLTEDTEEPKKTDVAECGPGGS

- Activity [1]: 88%
- Activity [2]: 61%
- Activity [3]: 91%
- Activity [4]: 87%
- Activity [6]: 85%
- Activity [7]: 19%
- Activity [8]: 84%
- Activity [9]: 11%
- Activity [10]: 100%
- Activity [11]: 100%
- remaining at 0.5 h [12]: 5%
- Activity [13]: 83%
- inhibition [14]: Dose-dependent effect
- Activity [15]: 89%
- Activity [16]: 87%
- Activity [18]: 11%
- Activity [19]: 36%
- Activity [20]: 17%
- Activity [21]: 37%
- Activity [22]: 30%
- Activity [23]: 14%
- t1/2 [25]: 3 h
- Activity [26]: 80%
Structure (SMILES): Cc1nnc2c(Nc3cccc(CNC(=O)C(C)C)c3)nc3ccccc3n12
- Activity [5]: 5%
- Activity [17]: 4%
- Activity [24]: 5%
